Consider 16 compounds from publication PMC4148159 (Journal of Medicinal Chemistry, 2014).

In assay [1] the target is T1, LPA4 (Mus musculus, UniProt Q8BLG2). As to the kind of experiment: Ca2+ mobilization antagonist screen against LPA 18:1, LPA4. It counts as cell-based, human. The conditions noted are these: coapplied with LPA 18:1.
Assay [2] concerns the target LPA1 (Homo sapiens, UniProt Q92633). Put plainly: Ca2+ mobilization antagonist screen against LPA 18:1, LPA1. The assay is classed as cell-based. The conditions noted are these: coapplied with LPA 18:1.
For assay [3], the target named is LPA2 (Homo sapiens, UniProt Q9HBW0). As to the kind of experiment: Fura-2AM Ca2+ mobilization, agonist mode, LPA2 DKO MEF cells. It counts as cell-based. The note with it: for LPA2 agonist activity (in words): Ca2+ mobilization, SAR discussion.
The subject of assay [4] is Vector control cells (DKO MEF, RH7777, CHO, B103). Put plainly: Fura-2AM Ca2+ mobilization in empty vector control cells. The note with it: read-out: vector EC50. The assay is classed as cell-based. The procedure, abridged:
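Cells were loaded with Fura-2AM, and transient Ca2+ mobilization was read as fluorescence on a robotic plate reader. Receptor-expressing lines were CHO (LPA4), DKO MEF (LPA2), RH7777 (LPA1/3) and B103 (LPA5). Vector controls were the same lines transduced with empty vector. […] Values are means of three assays.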

For assay [5], the target named is T2, LPA3 (Homo sapiens, UniProt Q9UBY5).
T2 sequence (Q9UBY5 1-353): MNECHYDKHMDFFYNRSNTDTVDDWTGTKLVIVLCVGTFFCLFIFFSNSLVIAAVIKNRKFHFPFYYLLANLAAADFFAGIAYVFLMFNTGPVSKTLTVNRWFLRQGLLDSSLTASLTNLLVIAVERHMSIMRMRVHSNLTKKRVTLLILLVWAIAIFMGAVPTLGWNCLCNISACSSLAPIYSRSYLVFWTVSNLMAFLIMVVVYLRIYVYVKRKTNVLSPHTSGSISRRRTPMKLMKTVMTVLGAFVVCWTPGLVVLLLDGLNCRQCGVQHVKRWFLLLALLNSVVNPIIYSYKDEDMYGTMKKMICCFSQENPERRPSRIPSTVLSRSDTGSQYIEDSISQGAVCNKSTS
As to the kind of experiment: Ca2+ mobilization antagonist screen against LPA 18:1, LPA3. It counts as cell-based.

The target in assay [6] is T3, LPA5 (Homo sapiens, UniProt Q9H1C0). As to the kind of experiment: Ca2+ mobilization antagonist screen against LPA 18:1, LPA5. The conditions noted are these: coapplied with LPA 18:1. The assay is classed as cell-based.
In assay [7] the test system is apoptosis. The conditions noted are these: cell-based models of apoptosis; cited from earlier work.
The test system of assay [8] is radiation-induced apoptosis. The conditions noted are these: mice suffering from the acute hematopoietic radiation syndrome; cited from earlier work.
Assay [9] deals with T1, LPA4. As to the kind of experiment: Fura-2AM Ca2+ mobilization, agonist mode, LPA4 CHO cells. The assay is classed as cell-based, human. The conditions noted are these: read-out: LPA4 Emax.
The target of assay [10] is T2, LPA3. Put plainly: Fura-2AM Ca2+ mobilization, agonist mode, LPA3-expressing cells. It counts as cell-based. The note with it: read-out: LPA3 Emax.
Assay [11] addresses T3, LPA5. As to the kind of experiment: Fura-2AM Ca2+ mobilization, agonist mode, LPA5 B103 cells. The conditions noted are these: B103, read-out: LPA5 Emax. The assay is classed as cell-based.

LPA2, sequence (Q9HBW0 whole entry): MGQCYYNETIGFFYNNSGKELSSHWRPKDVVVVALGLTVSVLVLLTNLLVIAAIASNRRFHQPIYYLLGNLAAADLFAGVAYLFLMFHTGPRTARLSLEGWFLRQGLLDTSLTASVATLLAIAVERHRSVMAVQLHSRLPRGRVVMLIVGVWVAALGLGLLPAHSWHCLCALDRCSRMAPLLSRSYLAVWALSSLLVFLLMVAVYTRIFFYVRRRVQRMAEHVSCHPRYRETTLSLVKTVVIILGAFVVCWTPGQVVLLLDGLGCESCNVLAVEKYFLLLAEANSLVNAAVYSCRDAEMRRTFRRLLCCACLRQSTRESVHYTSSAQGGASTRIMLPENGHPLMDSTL
T1 sequence (Q8BLG2 whole entry): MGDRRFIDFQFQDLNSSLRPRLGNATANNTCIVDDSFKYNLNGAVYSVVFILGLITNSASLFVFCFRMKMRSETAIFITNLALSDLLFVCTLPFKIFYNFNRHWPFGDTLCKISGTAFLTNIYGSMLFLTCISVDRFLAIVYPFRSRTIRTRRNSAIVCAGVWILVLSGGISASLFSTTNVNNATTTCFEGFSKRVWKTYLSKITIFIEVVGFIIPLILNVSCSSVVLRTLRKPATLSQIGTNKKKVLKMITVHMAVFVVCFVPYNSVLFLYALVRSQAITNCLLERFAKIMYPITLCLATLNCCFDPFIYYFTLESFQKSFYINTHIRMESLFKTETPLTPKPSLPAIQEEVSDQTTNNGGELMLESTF
T3 sequence (Q9H1C0 whole entry): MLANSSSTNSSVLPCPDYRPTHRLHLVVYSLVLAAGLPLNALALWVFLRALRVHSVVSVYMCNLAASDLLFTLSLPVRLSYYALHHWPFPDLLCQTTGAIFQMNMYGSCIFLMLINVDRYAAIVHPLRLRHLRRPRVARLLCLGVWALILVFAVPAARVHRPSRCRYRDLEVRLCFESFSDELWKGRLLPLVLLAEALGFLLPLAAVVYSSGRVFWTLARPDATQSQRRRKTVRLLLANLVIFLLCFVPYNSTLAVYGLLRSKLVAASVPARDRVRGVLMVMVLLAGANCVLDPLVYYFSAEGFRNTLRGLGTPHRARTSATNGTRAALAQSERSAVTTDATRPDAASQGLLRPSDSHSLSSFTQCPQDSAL
LPA1, sequence (Q92633 whole entry): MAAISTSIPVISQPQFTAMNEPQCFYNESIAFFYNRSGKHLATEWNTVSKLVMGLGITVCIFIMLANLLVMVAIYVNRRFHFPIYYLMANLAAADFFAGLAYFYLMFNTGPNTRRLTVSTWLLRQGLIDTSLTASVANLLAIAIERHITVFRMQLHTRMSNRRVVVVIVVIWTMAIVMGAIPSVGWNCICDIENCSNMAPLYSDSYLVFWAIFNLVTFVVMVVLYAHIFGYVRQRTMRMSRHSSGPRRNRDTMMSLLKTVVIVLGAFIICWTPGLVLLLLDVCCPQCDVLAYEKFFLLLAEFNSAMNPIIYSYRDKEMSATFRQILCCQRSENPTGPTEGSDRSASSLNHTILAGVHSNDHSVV

Turning to `O=C(O)c1ccccc1S(=O)(=O)NCCCN1C(=O)c2cccc3cccc(c23)C1=O` [Compound 4, 2-(N-(3-(1,3-dioxo-1H-benzo[de]isoquinolin-2(3H)-yl)propyl)sulfamoyl)benzoic acid], the “LPA4 inhibition (antagonist activity)” value in [1] is reported as “without activating or inhibiting”. In [2], the “LPA1 inhibition (antagonist activity)” value is “without activating or inhibiting”. In addition, the concentration giving a half-maximal response (EC50) in assay [3] was approximately 2 µM; in assay [4], more than 10 µM. Also, in [5], the IC50 was more than 10 µM. Further, the “LPA5 inhibition (antagonist activity)” value in assay [6] is on record as “without activating or inhibiting”.

`O=C(O)c1ccccc1S(=O)(=O)NCCCCN1C(=O)c2cccc3cccc(c23)C1=O` [Compound 5]: in [4], the EC50 is more than 10 µM.

As for `O=C(O)c1ccccc1S(=O)(=O)NCCCCCN1C(=O)c2cccc3cccc(c23)C1=O` [Compound 6], in assay [4], the 50% effective concentration (EC50) is more than 10 µM.

With `O=C(O)c1ccccc1S(=O)(=O)NCCCCN1C(=O)c2ccccc2C1=O` [Compound 7a, 2-[4-(1,3-Dioxo-1,3-dihydroisoindol-2-yl)butylsulfamoyl]benzoic acid], the EC50 in assay [3] and in assay [4] was more than 10 µM each time.

As to `O=C1C(=O)N(CCCCNS(=O)(=O)c2ccccc2C(=O)O)c2ccccc21` [Compound 7b, 2-(N-(4-(2,3-dioxoindolin-1-yl)butyl)sulfamoyl)benzoic acid], the EC50 in assay [3] and in [4] was more than 10 µM each time.

Consider `COc1ccc(C(=O)O)c(S(=O)(=O)NCCCCN2C(=O)c3cccc4cccc(c34)C2=O)c1` [Compound 8a], for which the “LPA2 agonist activity (in words)” value in assay [3] is listed as “very weak agonist activity”. In assay [4], the EC50 was more than 10 µM.

`O=C(O)c1ccc(Br)cc1S(=O)(=O)NCCCCN1C(=O)c2cccc3cccc(c23)C1=O` [Compound 8b]: in [3], the “LPA2 agonist activity (in words)” value is listed as “more potent than compound 4”. Besides, the concentration giving a half-maximal response (EC50) in assay [4] was more than 10 µM.

For `O=C(O)c1cc(Br)ccc1S(=O)(=O)NCCCCN1C(=O)c2cccc3cccc(c23)C1=O` [Compound 8c], the EC50 in assay [4] was more than 10 µM.

Take `O=C(O)c1ccc2c(c1)S(=O)(=O)N(CCCCN1C(=O)c3cccc4cccc(c34)C1=O)C2=O` [Compound 9, 2-(4-(1,3-dioxo-1H-benzo[de]isoquinolin-2(3H)-yl)butyl)-3-oxo-2,3-dihydrobenzo[d]isothiazole-6-carboxylic acid 1,1-dioxide]: the half-maximal effective concentration (EC50) in assay [4] was more than 10 µM.

In the case of `O=C(O)c1ccc(C(=O)O)c(S(=O)(=O)NCCCCN2C(=O)c3cccc4cccc(c34)C2=O)c1` [Compound 10, 2-(N-(4-(1,3-dioxo-1H-benzo[de]isoquinolin-2(3H)-yl)butyl)sulfamoyl)terephthalic acid], in assay [3], the “LPA2 agonist activity (in words)” value is “considerably less potent than the compound 9”. In [4], the half-maximal effective concentration (EC50) is more than 10 µM.

`O=C(O)c1cccc(S(=O)(=O)NCCCCN2C(=O)c3cccc4cccc(c34)C2=O)c1` [Compound 11a]: in [3], the “LPA2 agonist activity (in words)” value is given as “abolished the activity at LPA2”. For the same compound, in assay [4], the concentration giving a half-maximal response (EC50) was more than 10 µM.

Take `O=C(O)c1ccc(S(=O)(=O)NCCCCN2C(=O)c3cccc4cccc(c34)C2=O)cc1` [Compound 11b]: in assay [3], the “LPA2 agonist activity (in words)” value is on record as “abolished the activity at LPA2”. For the same compound, in assay [4], the EC50 was more than 10 µM.

For `O=C(O)c1cc(F)ccc1S(=O)(=O)NCCCCN1C(=O)c2cccc3cccc(c23)C1=O` [Compound 11c], in assay [4], the EC50 was more than 10 µM.

On to `O=C(O)c1cc(Cl)ccc1S(=O)(=O)NCCCCN1C(=O)c2cccc3cccc(c23)C1=O` [Compound 11d, 5-chloro-2-(N-(4-(1,3-dioxo-1H-benzo[de]isoquinolin-2(3H)-yl)butyl)sulfamoyl)benzoic acid], for which the EC50 in assay [4] is more than 10 µM.

Regarding `O=C(O)c1ccccc1SCCCN1C(=O)c2cccc3cccc(c23)C1=O` [GRI-977143], the antiapoptotic efficacy result in [7] is reported as “showed antiapoptotic efficacy”. The “efficacy against radiation-induced apoptosis” value in assay [8] is recorded as “modestly efficacious”. Moreover, the EC50 in [4] is more than 10 µM.

`CCCCCCCC/C=C\CCCCCCCC(=O)OC[C@@H](O)COP(=O)(O)O` [LPA 18:1, 1-acyl-2-hydroxy-sn-3-glycerophosphate]: the maximal response (Emax) amounted to 100% in assay [9]; 100% in assay [10]; 100% in [3] (MEF, read-out: LPA2 Emax); 100% in [11]. Moreover, in assay [4], the EC50 is more than 10 µM.
